Experimental data: ChEMBL document CHEMBL5316295, “Systematic Design of Adenosine Analogs as Inhibitors of a Clostridioides difficile-Specific DNA Adenine Methyltransferase Required for Normal Sporulation and Persistence” (J Med Chem, 2023)
The source made the active and inactive calls. The rule behind the calls is not given here.

How the values were obtained:
[1] = molecular target: Histone-lysine N-methyltransferase EZH2 (Homo sapiens) (UniProt Q15910); experiment: Inhibition of EZH2 (unknown origin) using chicken core histone as substrate and 3H-SAM as cosubstrate at 10 uM pretreated with compound for 20 mins in presence of chicken core histone followed by cosubstrate addition and measured after 1 hr; conditions: time 80.0 min
Sequence of Histone-lysine N-methyltransferase EZH2 (Homo sapiens) (Q15910 whole entry, looked up): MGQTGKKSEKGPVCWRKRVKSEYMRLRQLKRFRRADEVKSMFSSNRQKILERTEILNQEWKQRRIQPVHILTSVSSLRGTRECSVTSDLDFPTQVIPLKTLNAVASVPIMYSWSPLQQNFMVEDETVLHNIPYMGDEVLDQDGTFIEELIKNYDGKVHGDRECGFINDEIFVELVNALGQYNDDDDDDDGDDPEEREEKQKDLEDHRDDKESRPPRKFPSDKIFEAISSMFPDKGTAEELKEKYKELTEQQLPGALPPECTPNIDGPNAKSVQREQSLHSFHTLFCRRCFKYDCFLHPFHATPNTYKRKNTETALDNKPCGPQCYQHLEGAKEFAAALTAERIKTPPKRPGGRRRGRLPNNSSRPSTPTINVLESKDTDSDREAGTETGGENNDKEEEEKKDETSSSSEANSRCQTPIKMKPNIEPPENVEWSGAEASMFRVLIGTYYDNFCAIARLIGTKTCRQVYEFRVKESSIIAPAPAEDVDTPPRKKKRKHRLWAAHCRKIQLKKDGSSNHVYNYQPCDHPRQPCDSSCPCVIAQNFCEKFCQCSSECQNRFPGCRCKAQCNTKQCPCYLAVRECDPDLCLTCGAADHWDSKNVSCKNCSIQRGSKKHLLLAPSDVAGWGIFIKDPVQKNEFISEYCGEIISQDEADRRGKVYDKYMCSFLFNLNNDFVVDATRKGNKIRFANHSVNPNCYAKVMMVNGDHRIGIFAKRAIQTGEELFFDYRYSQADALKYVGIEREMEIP
Outline: (§1)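 Enzymes (DOT1L 1 nM; EZH2, G9a, PRMT1 5 nM) mixed with substrate (0.05 mg/mL oligonucleosomes for DOT1L; 0.05 mg/mL core histone for EZH2; 5 μM H3 1–21 peptide for G9a; 5 μM H4 for PRMT1). Compound (10 μM) added for 20 min at room temperature, then 1 μM ³H-SAM for 1 h at 30 °C; filter-paper read-out. Triplicates, mean ± SD.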

[2] = molecular target: Histone-lysine N-methyltransferase, H3 lysine-79 specific (Homo sapiens) (UniProt Q8TEK3); experiment: Inhibition of human DOT1L using oligonucleosome as substrate and 3H-SAM as cosubstrate at 10 uM pretreated with compound for 20 mins in presence of oligonucleosome followed by cosubstrate addition and measured after 1 hr; conditions: time 80.0 min; outline: as §1
Sequence of Histone-lysine N-methyltransferase, H3 lysine-79 specific (Homo sapiens) (Q8TEK3 whole entry, looked up, the tested form may be a part): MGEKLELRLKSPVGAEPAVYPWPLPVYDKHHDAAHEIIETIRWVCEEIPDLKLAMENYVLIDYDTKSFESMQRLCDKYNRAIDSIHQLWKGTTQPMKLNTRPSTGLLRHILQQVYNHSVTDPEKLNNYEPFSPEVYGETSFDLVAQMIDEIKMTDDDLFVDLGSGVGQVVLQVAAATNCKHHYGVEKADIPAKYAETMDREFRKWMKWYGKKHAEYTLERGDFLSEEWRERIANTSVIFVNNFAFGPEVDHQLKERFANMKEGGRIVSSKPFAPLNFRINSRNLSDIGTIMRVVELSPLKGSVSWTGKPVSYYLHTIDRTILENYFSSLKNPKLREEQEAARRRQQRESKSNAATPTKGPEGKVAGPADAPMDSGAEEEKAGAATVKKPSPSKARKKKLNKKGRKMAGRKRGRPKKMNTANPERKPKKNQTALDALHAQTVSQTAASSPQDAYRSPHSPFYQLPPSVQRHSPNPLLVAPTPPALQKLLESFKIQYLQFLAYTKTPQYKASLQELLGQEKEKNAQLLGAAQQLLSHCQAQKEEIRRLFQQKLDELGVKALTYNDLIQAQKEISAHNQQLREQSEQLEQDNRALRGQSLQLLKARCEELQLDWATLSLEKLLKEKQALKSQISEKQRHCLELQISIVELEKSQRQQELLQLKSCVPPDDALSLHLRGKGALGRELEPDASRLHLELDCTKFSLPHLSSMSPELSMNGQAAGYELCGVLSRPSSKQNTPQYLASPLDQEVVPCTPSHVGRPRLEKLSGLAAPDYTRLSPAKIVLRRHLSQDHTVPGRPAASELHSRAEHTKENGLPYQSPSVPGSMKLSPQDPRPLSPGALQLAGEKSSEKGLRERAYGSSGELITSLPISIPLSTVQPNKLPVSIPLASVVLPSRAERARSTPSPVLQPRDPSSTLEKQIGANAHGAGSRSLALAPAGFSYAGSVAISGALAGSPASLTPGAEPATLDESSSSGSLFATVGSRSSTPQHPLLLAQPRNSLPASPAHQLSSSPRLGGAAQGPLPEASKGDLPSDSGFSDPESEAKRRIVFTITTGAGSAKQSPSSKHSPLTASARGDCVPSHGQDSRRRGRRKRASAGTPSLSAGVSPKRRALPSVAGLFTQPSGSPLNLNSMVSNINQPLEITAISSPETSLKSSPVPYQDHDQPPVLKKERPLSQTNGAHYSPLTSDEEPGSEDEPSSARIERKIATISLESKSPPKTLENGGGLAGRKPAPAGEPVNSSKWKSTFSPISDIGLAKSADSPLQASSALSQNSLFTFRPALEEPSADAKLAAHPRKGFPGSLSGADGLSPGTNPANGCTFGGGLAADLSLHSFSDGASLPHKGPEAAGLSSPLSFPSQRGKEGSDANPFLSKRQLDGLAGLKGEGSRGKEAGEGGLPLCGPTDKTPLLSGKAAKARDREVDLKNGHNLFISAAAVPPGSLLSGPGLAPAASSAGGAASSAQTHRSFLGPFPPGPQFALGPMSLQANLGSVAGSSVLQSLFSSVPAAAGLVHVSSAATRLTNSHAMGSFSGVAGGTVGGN

[3] = molecular target: DNA (cytosine-5)-methyltransferase 1 (Homo sapiens) (UniProt P26358); experiment: Inhibition of human DNMT1 (351 to 1600 residues) using 5'-CCT GCG GAG GCT MGT CAT GA-3' and 3'-GGACGCCTCCGAGCAGTACT-5' as substrate and SAM as cosubstrate at 10 uM incubated for 1 hr
Sequence of DNA (cytosine-5)-methyltransferase 1 (Homo sapiens) (P26358 whole entry, the tested form may be a part): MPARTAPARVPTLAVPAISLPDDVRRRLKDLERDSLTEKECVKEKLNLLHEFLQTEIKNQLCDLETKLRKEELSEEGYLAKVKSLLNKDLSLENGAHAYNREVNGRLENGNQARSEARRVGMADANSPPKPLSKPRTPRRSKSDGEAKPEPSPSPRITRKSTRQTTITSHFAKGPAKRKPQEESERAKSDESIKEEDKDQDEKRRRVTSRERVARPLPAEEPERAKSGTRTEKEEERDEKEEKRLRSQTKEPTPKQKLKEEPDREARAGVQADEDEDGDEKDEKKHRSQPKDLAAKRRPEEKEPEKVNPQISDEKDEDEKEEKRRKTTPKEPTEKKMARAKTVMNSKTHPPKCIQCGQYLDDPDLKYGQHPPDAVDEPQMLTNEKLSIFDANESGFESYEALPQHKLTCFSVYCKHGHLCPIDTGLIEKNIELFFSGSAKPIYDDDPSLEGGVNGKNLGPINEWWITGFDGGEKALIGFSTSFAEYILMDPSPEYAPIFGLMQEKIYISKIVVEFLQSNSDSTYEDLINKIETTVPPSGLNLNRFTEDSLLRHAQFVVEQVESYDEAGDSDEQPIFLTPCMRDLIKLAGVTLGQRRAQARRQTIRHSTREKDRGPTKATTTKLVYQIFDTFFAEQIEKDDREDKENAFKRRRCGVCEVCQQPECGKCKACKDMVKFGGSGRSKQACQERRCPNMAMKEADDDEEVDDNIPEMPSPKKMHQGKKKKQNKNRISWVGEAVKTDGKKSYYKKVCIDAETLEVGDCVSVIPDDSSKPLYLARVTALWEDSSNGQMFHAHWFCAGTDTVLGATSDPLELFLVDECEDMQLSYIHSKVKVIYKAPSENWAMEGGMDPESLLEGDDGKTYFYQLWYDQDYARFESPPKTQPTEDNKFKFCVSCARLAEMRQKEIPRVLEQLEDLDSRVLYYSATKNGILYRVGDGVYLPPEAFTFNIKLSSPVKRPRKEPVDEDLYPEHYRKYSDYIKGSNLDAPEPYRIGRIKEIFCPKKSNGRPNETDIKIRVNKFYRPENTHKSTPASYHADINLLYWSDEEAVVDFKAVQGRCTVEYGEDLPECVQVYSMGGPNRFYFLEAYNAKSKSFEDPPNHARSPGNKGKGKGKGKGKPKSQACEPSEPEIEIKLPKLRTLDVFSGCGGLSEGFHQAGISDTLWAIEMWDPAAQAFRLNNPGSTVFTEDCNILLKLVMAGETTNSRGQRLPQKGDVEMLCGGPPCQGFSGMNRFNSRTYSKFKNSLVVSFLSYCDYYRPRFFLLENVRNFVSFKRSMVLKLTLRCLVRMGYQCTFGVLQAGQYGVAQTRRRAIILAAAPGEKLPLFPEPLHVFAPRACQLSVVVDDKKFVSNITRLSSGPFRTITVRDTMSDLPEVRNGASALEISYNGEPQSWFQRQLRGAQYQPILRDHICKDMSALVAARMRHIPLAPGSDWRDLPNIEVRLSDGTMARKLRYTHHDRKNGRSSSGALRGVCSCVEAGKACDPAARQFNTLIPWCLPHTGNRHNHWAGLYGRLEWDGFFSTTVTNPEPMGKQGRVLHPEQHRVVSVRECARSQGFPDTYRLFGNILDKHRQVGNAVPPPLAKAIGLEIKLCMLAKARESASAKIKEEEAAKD
Outline: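 DNMT1 (0.1 μM) with 1 μM hemimethylated dsDNA, 5.5 μM SAM and 10 μM inhibitor in 50 mM Tris pH 7.5, 1 mM EDTA, run 1 h at 37 °C.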

[4] = molecular target: Protein arginine N-methyltransferase 1 (Homo sapiens) (UniProt Q99873); experiment: Inhibition of PRMT1 (unknown origin) using histone H4 as substrate and 3H-SAM as cosubstrate at 10 uM pretreated with compound for 20 mins in presence of histone H4 followed by cosubstrate addition and measured after 1 hr; conditions: time 80.0 min; outline: as §1
Sequence of Protein arginine N-methyltransferase 1 (Homo sapiens) (Q99873 whole entry, looked up): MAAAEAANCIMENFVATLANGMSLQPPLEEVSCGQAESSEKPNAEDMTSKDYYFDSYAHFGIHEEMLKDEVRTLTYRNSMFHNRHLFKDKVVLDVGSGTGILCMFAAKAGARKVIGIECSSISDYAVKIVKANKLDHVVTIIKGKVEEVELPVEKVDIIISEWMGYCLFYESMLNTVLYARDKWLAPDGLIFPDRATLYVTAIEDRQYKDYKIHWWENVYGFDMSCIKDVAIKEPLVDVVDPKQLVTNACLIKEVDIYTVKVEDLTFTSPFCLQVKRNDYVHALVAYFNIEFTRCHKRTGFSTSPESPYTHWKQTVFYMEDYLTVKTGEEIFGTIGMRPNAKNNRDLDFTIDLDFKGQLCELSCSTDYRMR

[5] = Inhibition of Clostridioides difficile-specific DNA adenine methyltransferase mediated methylation using 5'-CGA TTC AAA AAG TCC CAA G-3' and 3'-GCT AAG TTT TTC AGG GTT C-5' as substrate and SAM as cosubstrate preincubated for 5 mins followed by substrate and cosubstrate addition and measured after 3 mins by MTase glo assay
[6] = molecular target: T1, RNA N(6)-adenosine-methyltransferase METTL16 (Homo sapiens) (UniProt Q86W50); experiment: Inhibition of human METTL16 using 5'-GGUUGGCGUAGGCUACAGAGAAGCCAACC-3' as substrate and SAM as cosubstrate at 10 uM incubated for 15 mins
T1 sequence (whole entry): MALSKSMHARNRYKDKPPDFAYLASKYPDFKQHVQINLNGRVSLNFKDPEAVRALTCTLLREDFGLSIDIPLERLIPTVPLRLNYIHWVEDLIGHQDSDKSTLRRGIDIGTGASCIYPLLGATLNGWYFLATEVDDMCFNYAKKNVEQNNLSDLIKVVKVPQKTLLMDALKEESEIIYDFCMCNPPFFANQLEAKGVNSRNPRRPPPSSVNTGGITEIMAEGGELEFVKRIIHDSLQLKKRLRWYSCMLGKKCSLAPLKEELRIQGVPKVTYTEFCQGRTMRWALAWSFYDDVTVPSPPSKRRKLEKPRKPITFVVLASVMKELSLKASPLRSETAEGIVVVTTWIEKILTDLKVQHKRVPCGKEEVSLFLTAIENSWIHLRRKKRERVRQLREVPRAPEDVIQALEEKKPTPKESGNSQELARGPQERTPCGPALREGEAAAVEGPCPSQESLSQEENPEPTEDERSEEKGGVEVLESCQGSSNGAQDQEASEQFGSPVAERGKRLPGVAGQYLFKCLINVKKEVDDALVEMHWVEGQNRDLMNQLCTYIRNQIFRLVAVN
Outline: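 Under CamA buffer conditions (30 μM SAM) the assay ran 15 min with ssRNA hairpin substrate and 10 μM inhibitor. A separate condition used 0.4 μM enzyme, 5 μM RNA, 160 μM SAM in 20 mM Tris–HCl pH 8.0, 400 mM NaCl, 1 mM DTT, 0.25% DMSO for 30 min.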

Structure (SMILES)	inhibition [1]	inhibition [2]	inhibition [3]	inhibition [4]	IC50 [5] [nM]	inhibition [6]
CC(C)(C)OC(=O)N1CCC(CCCNc2ncnc3c2ncn3[C@@H]2O[C@H](CO)[C@@H](O)[C@H]2O)CC1	inactive	inactive	inactive	inactive	390	inactive
CC(C)(C)OC(=O)N1CCC(CCNc2ncnc3c2ncn3[C@@H]2O[C@H](CO)[C@@H](O)[C@H]2O)CC1	inactive	inactive	inactive	inactive	710	inactive
OC[C@H]1O[C@@H](n2cnc3c(NCCCc4ccc(O)cc4)ncnc32)[C@H](O)[C@@H]1O	inactive	inactive	inactive	inactive	510	inactive
